Experimental data pooled from the literature.
Lines come from different studies, so protocols differ.
Cell line: SW-620

The GI50 of COc1ccc(C(=O)/C=C/c2ccccc2Br)cc1S(N)(=O)=O is reported as 1800 nM (cell growth or viability, SRB; 48 h).
The IC50 of Cc1ccc(Cn2cnc3ccc(/C=C/C(=O)NO)cc3c2=O)cc1 is reported as 1430 nM (cell growth or viability, SRB; 48 h).
The IC50 of O=C(O)C[C@H](O)C[C@H](O)/C=C/c1c(C2CC2)nc2ccccc2c1-c1ccc(F)cc1 is reported as 0.54 µg/mL (cell growth or viability, SRB; 72 h).
For S=C([S][Au-][P+](CCCCCC[P+]([Au-][S]C(=S)n1cccn1)(c1ccccc1)c1ccccc1)(c1ccccc1)c1ccccc1)n1cccn1, the GI50 was 4490 nM (cell growth or viability).
O=C(/C=C/c1ccc2c(=O)n(CCCl)cnc2c1)NO gave an IC50 of 5640 nM (cell growth or viability, SRB; 48 h).
For COc1cc(Nc2nccc(-c3cnn4nc(OC)ccc34)n2)cc(C(F)(F)F)c1, the IC50 was 160 nM (cell growth or viability, ATP luminescence).
With O=C(/C=C/c1ccc2c(=O)n(Cc3ccccc3)cnc2c1)NO the IC50 was 1130 nM (cell growth or viability, SRB; 48 h).
COc1ccc(C(=O)/C=C/c2ccc3c(c2)OCCO3)cc1S(N)(=O)=O has an inhibition of 68% (cell growth or viability, SRB; 10 µM).
The viability of CC(=O)Nc1cccc(-n2c(=O)n(C3CC3)c(=O)c3c(Nc4ccc(I)cc4F)n(C)c(=O)c(C)c32)c1 is reported as 71.7% (cell growth or viability, resazurin; 780 pM, 72 h).
The GI50 of COc1ccc(C(=O)/C=C/c2ccc3ccccc3c2)cc1S(N)(=O)=O is reported as 1800 nM (cell growth or viability, SRB; 48 h).
The IC50 of COc1cccc2c1C(=O)c1c(O)c3c(c(O)c1C2=O)C[C@@](O)(C(=O)CO)C[C@@H]3O[C@H]1C[C@H](N)[C@H](O)[C@H](C)O1 is reported as 2.57 µg/mL (cell growth or viability, MTT; 48 h).
Cn1cc(-c2ccc(-c3cncc(Cl)c3N3CCC4(CCNC4=O)CC3)cc2)cn1 has a GI50 of 140 nM (colony formation; 14 days, 3D culture).
For O=C(/C=C/c1ccc2c(=O)n(Cc3ccc(Cl)cc3)cnc2c1)NO, the IC50 was 671 nM (cell growth or viability, SRB; 48 h).
CC[C@H](C)C(=O)O[C@H]1CCC=C2C=C[C@H](C)[C@H](CC[C@@H]3C[C@@H](O)CC(=O)O3)[C@H]21 has an IC50 of 0.48 µg/mL (cell growth or viability, SRB; 72 h).
With CCn1cnc2cc(/C=C/C(=O)NO)ccc2c1=O the IC50 was 2970 nM (cell growth or viability, SRB; 48 h).
With COc1ccc(C(=O)/C=C/c2cccc(Cl)c2Cl)cc1S(N)(=O)=O the GI50 was 1600 nM (cell growth or viability, SRB; 48 h).
